From publication PMC6240402 (The Journal of allergy and clinical immunology, 2018)
Entries after “also recorded” stand apart in the source; their conditions may differ.

Legend:
[1] = biological target: T1, CCR3 (human blood eosinophils) (Homo sapiens, UniProt P51677); assay: Eotaxin-induced chemotaxis of blood eosinophils; assay type: cell-based; conditions: CCL11 12 nM, CCL24 20 nM, CCL26 100 nM
T1 sequence (P51677 1-355): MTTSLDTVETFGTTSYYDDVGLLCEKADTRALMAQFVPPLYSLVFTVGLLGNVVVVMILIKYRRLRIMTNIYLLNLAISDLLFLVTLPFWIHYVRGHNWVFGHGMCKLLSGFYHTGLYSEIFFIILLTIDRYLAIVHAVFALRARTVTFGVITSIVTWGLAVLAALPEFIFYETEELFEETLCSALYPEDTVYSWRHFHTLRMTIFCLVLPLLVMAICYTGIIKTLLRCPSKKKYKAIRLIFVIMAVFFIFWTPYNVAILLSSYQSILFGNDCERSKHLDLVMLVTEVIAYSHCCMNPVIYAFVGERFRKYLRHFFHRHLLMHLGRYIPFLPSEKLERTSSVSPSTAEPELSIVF
Summary of the method: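 Eosinophils were taken from the blood of mild allergic asthmatic subjects, separated over a Ficoll-Paque Plus gradient, then purified by negative selection with an eosinophil isolation kit. The test peptide was given at 0.001–10 μM, with 4 h chemotaxis toward CCL11 (12 nM), CCL24 (20 nM) or CCL26 (100 nM). IC50 and IC90 were derived from the dose-response inhibition curves.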

[2] = biological target: T2, CCR3 (AML14.3D10-CCR3 cells) (Homo sapiens, UniProt P51677); assay: Eotaxin-induced chemotaxis of AML14.3D10-CCR3 cells; assay type: cell-based; conditions: CCL11 12 nM, CCL24 20 nM, CCL26 100 nM
T2 sequence (P51677 1-355): T1 sequence (P51677 1-355)
Summary of the method: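 Eosinophil-differentiated acute myeloid leukaemia line stably transfected to express CCR3. Cells exposed to the test peptide across 0.001–10 μM as a dose-response, then allowed to migrate for 4 h toward CCL11 (12 nM), CCL24 (20 nM) or CCL26 (100 nM). Read-out is inhibition of chemotaxis.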

[3] = Solubility observation; assay type: physicochemical; conditions: authors' own experience; unsuitable for iv injection
[4] = test system: lung eosinophils; conditions: subcutaneous 100 mg/kg, resuspended with Tween-80; cited from earlier work
[5] = biological target: T3, CCR3 (Homo sapiens, UniProt P51677); assay: CCR3 surface expression/internalization in AML14.3D10-CCR3 cells; assay type: cell-based
T3 sequence (P51677 1-355): T1 sequence (P51677 1-355)
Summary of the method: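 CCR3-transfected, eosinophil-differentiated AML14.3D10 cells were exposed for 30 min to vehicle, test peptide (0.01–10 μM) or comparator antagonists (1 μM), each with or without CCL11 (12 nM). Longer exposures ran 24–72 h at 1 μM, with daily medium/inhibitor renewal. Cells were blocked with 10% heat-inactivated human AB serum, stained with PE anti-CCR3 (5E8) or isotype, and analysed by flow cytometry. Values are mean ± SEM, n=3, in triplicate.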

[6] = biological target: T3, CCR3; conditions: SB328437; cited from earlier work
[7] = biological target: T1, CCR3 (human blood eosinophils); assay: CCR3 surface expression in human blood eosinophils, prolonged exposure; assay type: cell-based
Summary of the method: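 Eosinophils came from blood of mild allergic asthmatic donors, separated on a Ficoll-Paque gradient and then negatively selected. Cells got vehicle or 1 μM inhibitor, with or without CCL11 (12 nM), for 24, 48 or 72 h, refreshed daily with medium plus inhibitor. After blocking with 10% heat-inactivated human AB serum, cells were stained with PE anti-CCR3 (clone 5E8) or isotype control and read by flow cytometry. Surface CCR3 is given as % of vehicle: mean ± SEM, n=3, triplicate.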

[8] = test system: CCR3 (AML14.3D10-CCR3 cells); assay type: cell-based
Summary of the method: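 AML14.3D10-CCR3 cells (an eosinophil-differentiated AML line stably expressing CCR3) were held 24, 48 or 72 h with vehicle or test compound at 1 μM. Medium was replaced daily with fresh complete medium containing compound. Cells were then challenged with CCL11 (12 nM). Each time point was compared with the 24 h point; mean ± SEM, n=3 experiments in triplicate.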

[9] = biological target: T3, CCR3; assay: 13C HSQC NMR binding to reductively methylated CCR3 positive membranes
Summary of the method: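 13C HSQC spectra recorded on membranes carrying 13C-reductively methylated CCR3 (lysine di-13CH3 label), compared with CCR3-null membranes. Spectra were taken with or without 1 μM CCL11, in the presence or absence of 2 μM test peptide. Binding was judged from spectral comparisons between conditions.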

[10] = test system: sputum eosinophils / AHR; conditions: clinical trial; cited from earlier work

Molecule: CCL26: high affinity agonist chemokine of CCR3
- induction of chemotaxis, blood eosinophils [1]: undergo CCR3-mediated chemotaxis
- induction of chemotaxis, AML14.3D10-CCR3 [2]: undergo CCR3-mediated chemotaxis

Molecule: COC(=O)[C@H](Cc1ccc([N+](=O)[O-])cc1)NC(=O)c1cccc2ccccc12 [SB328437]
- solubility [3]: solubility issues
- OVA-induced accumulation of eosinophils in lungs [4]: successfully suppress OVA-induced accumulation of eosinophils in the lungs
- CCR3 internalization (discussion) ([5]; effect more pronounced with longer treatment times): partially or completely block CCR3 internalization
- activity at CCR3 in eosinophils [6]: specific inhibitor of CCR3 in eosinophils
- CCR3 surface levels, prolonged exposure ([7]; 1 μM, up to 72h): failed to promote CCR3 cell surface accumulation; also recorded: no significant effect on receptor levels
- drop in chemotaxis inhibition level over 72h ([8]; AML14.3D10-CCR3, 1 μM, CCL11 12 nM, 72h): 13.7%
- CCL11/CCR3-mediated chemotaxis inhibition relative to R321 and UCB35625 ([8]; equimolar concentrations, 1 μM): less effective inhibitor of CCL11/CCR3-mediated chemotaxis

Molecule: CCL11: high affinity agonist chemokine of CCR3
- induction of chemotaxis, blood eosinophils [1]: undergo CCR3-mediated chemotaxis
- CCR3 internalized from cell surface ([5]; AML14.3D10-CCR3, CCL11 30 min, flow cytometry): More than 50%
- induction of chemotaxis, AML14.3D10-CCR3 [2]: undergo CCR3-mediated chemotaxis
- CCR3 surface expression, 24h, CCL11 alone ([7]; CCL11 12 nM alone, 24h, % of vehicle): ~ 68%
- CCR3 surface expression, 72h, CCL11 alone ([7]; CCL11 12 nM alone, 72h, % of vehicle): ~ 18%
- interference of CCL11 and R321 with each other's binding ([9]; 1 μM CCL11 and 2 μM R321): neither CCL11 nor R321 interfere with each other’s binding to the receptor
- effect on CCR3 HSQC signals ([9]; 1 μM CCL11 or 2 μM R321): specifically reduced the intensity of CCR3 signals

Molecule: NC(=O)c1ccc(CNC(=O)NC[C@H]2CN(Cc3ccc(Cl)c(Cl)c3)CCO2)cc1 [GW766994]
- AHR [10]: significant inhibition of AHR
- sputum eosinophils [10]: trend towards inhibition of sputum eosinophils

B1: CCL24: high affinity agonist chemokine of CCR3 (protein, UniProt O00175 27-119, looked up)
C-C motif chemokine 24: VVIPSPCCMFFVSKRIPENRVVSYQLSSRSTCLKAGVIFTTKKGQQFCGDPKQEWVQRYMKNLDAKQKKASPRARAVAVKGPVQRYPGNQTTC
- induction of chemotaxis, blood eosinophils [1]: undergo CCR3-mediated chemotaxis
- induction of chemotaxis, AML14.3D10-CCR3 [2]: undergo CCR3-mediated chemotaxis
